# Measured values taken from PMC11184607 (ACS Pharmacology & Translational Science, 2024).
# Bridge positions count the residues as written; N and C are the ends. Square brackets hold non-standard residues; d marks the D form. Peptide text beside a SMILES is read from it. * marks the point of attachment. NMeTrp(1-(4-Br-benzyl)) = CN[C@@H](Cc1cn(Cc2ccc(Br)cc2)c2ccccc12)C(=O)O; Butanoyl(2R-oxy,4-CN) = N#CCC[C@@H](O)C(=O)O; Abu(4,4,4-F3) = N[C@@H](CC(F)(F)F)C(=O)O; dNMeaIle = CC[C@H](C)[C@@H](NC)C(=O)O; NMe2Val = CC(C)[C@@H](C(=O)*)N(C)C; NMeI = CC[C@H](C)[C@H](NC)C(=O)O; NMeT = CN[C@H](C(=O)O)[C@@H](C)O; NMeL = CN[C@@H](CC(C)C)C(=O)O; Hiv = CC(C)[C@H](O)C(=O)O; NMeS = CN[C@@H](CO)C(=O)O; NMeA = CN[C@@H](C)C(=O)O; dNMeA = CN[C@H](C)C(=O)O
# Experiments:
# [1] = system: SPs of Sec61 substrates; conditions: read-out: IC50, SPs of other (insensitive) Sec61 substrates; cited from earlier work
# [2] = system: U87-MG GBM cells; test: Cell viability; assay type: cell-based, human; conditions: 72 h
# Outline: (§1)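 Cells are grown at 37 °C in 5% CO2. U87-MG and U251 are in MEM with 10% FBS, SF-268 in DMEM with 10% FBS, and SF-295 in RPMI 1640 with 10% FBS. HUVECs are pooled donors. Exposure is to the test compound (0.1 nM–1 μM) or 0.1% DMSO for 72 h. Viability is read by ATP luminescence as % of vehicle, n = 3 wells. […] comes from a logistic nonlinear fit over three independent comparisons.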
# [3] = system: SF-295 GBM cells; test: Cell viability; assay type: cell-based, human; conditions: 72 h
# Outline: as §1
# [4] = system: WT and mutant (R66I) Sec61α HCT116 colon cancer cells; test: Viability of WT versus Sec61α R66I mutant HCT116 cells; assay type: cell-based, human; conditions: for Effect of Sec61α R66I mutation on cytotoxic response relative to WT HCT116 cells: 72 h and 6 days (3 + 3 day exposure)
# [5] = system: HEK293FRT cells expressing WT or mutant (R66I) Sec61α; test: Viability of WT versus Sec61α R66I mutant HEK293 cells; assay type: cell-based, human; conditions: 72 h or 3 + 3 day exposure
# Outline: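 HEK293FRT cells carrying Sec61α R66I, with wild-type comparators, are grown in DMEM with 10% FBS, 6 mM L-glutamine and 1 mM pyruvate. They are exposed to increasing test compound concentrations or 0.1% DMSO for 72 h, or 3 + 3 days to avoid nutrient deprivation. ATP viability is read as % of vehicle, n = 3 wells. Logistic nonlinear fit; ≥3 independent experiments.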
# [6] = system: VCAM1; test: Immunoblot of TNFα-stimulated VCAM1 in SF-295 cells; assay type: cell-based, human; conditions: for Efficacy in suppressing TNFα-stimulated VCAM1 expression: 1 µM, 24 h; for IC50: read-out: IC50, VCAM1 expression, TNFα 10 ng/mL, 24 h
# Outline: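 SF-295 cells (RPMI 1640, 10% FBS) are cotreated 24 h with increasing concentrations of test compound plus TNFα 10 ng/mL. Controls are 0.1% DMSO-treated and untreated cells. VCAM1 and ICAM1 are immunoblotted after SDS-PAGE and PVDF transfer. Signals are normalized to a loading control. Concentration–response is fit to a logistic equation by nonlinear regression.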
# [7] = system: VCAM1; test: Immunoblot of VCAM1 transiently expressed in HEK293 cells; assay type: cell-based, human; conditions: 1 µM, 24 h
# [8] = system: BiP; test: Immunoblot of BiP expression; assay type: cell-based, human; conditions: for BiP expression: HUVECs and U87-MG cells, 1 μM, 24 h
# [9] = system: Hsp70; test: Immunoblot of Hsp70 in U87-MG cells; assay type: cell-based, human; conditions: 1 30 nM, 2 1 μM, 24 h
# Outline: (§2)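 U87-MG cells in MEM with 10% FBS are exposed 24 h to test compound (30 nM or 1 μM) or 0.1% DMSO. Protein-matched lysates (BCA) are run on SDS-PAGE, transferred to PVDF and detected with HRP secondary. Signals are normalized to α-tubulin and expressed relative to control. Three independent experiments; one-way ANOVA then t-test.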
# [10] = system: Hsp90; test: Immunoblot of Hsp90 in U87-MG cells; assay type: cell-based, human; conditions: 1 30 nM, 2 1 μM, 24 h
# Outline: as §2
# [11] = system: VEGF-A; test: VEGF-A in cell culture medium by ELISA; assay type: cell-based, human; conditions: 1 µM, sustained 24 h after removal
# [12] = system: human cytokines and chemokines in the SF-268 secretome; test: Secretome profiling of human cytokines/chemokines in SF-268 conditioned medium; assay type: cell-based; conditions: SF-268, 1 μM, medium collected 24 h after removal, relative to vehicle
# Outline: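 SF-268 cells are seeded in 96-well plates; next day they get complete medium with test compound (1 μM) or 0.1% DMSO for 24 h. Medium is then replaced by serum-free medium for a further 24 h. Conditioned medium is concentrated by centrifugation (75 min, 4000g), flash-frozen and run on a 48-plex multiplex laser-bead cytokine/chemokine immunoassay. 43 analytes are quantified (five below detection dropped); data are % of vehicle.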
# [13] = system: patient-derived GSCs (M120, MGG6, M76, GBM8, and 157); assay type: cell-based, human; conditions: read-out: EC50 values, five GSC lines (M120, MGG6, M76, GBM8, 157); 72 h
# [14] = biological target: Gaussia luciferase (GLuc); test: Gaussia luciferase; assay type: cell-based, human; conditions: 18 h; for Functional inhibition of GLuc secretion: relative to 1–3 or AprA
# Outline: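 U87-MG cells stably express GLuc after lentiviral transduction. Cells are seeded at 3000/well, allowed to adhere overnight, then given test compound or 0.1% DMSO for 18 h. Conditioned medium is read for luminescence with 1.2 μM final coelenterazine (3 s wait, 0.5 s integration). Adherent-cell ATP viability is read at the same time. Data are % of vehicle; IC50 comes from a logistic nonlinear fit; n ≥3 independent experiments.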
# [15] = system: calreticulin (CALR); test: Immunoblot of calreticulin expression in U87-MG cells; assay type: cell-based, human; conditions: 1 μM, 24 h
# Outline: as §2
# [16] = system: cancer cell lines; conditions: cited from earlier work
# [17] = system: UPR markers (BiP, CHOP, sXBP1, GADD34, IRE1) mRNA; test: qPCR of ER stress; assay type: cell-based, human; conditions: 300 nM, 24 h
# Outline: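 GSC neurospheres (MGG6, 83, M76, GBM8) are treated 24 h with test compound 80 nM, thapsigargin 300 nM, both together, or 0.1% DMSO. BiP, CHOP, sXBP1, GADD34 and IRE1 mRNA are measured by qPCR normalized to GAPDH and expressed as fold-change versus vehicle.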
smiles,measurement,setting,value
"CC(C)C[C@@H]1NC(=O)[C@H](Cc2cn(Cc3ccc(Br)cc3)c3ccccc23)N(C)C(=O)[C@H](CC(F)(F)F)NC(=O)[C@H](CC(C)C)N(C)C(=O)[C@H](CC(F)(F)F)NC(=O)[C@@H](CCC#N)OC(=O)[C@H](C)N(C)C1=O [KZR-8445] (cyclo(L[NMeA][Butanoyl(2R-oxy,4-CN)][Abu(4,4,4-F3)][NMeL][Abu(4,4,4-F3)][NMeTrp(1-(4-Br-benzyl))]))",IC50,[1],> 25000 nM
"CC[C@H](C)[C@H]1C(=O)N[C@@H](C)C(=O)N(C)[C@@H](CC(C)C)C(=O)N[C@@H](Cc2ccc(OC)cc2)C(=O)N(C)[C@H](C)C(=O)O[C@H](C)[C@H](N(C)C(=O)[C@H](CC(C)C)N(C)C(=O)[C@H](COC)N(C)C(=O)[C@@H](OC(=O)[C@H](C(C)C)N(C)C)C(C)C)C(=O)N(C)[C@@H](COC)C(=O)N1C [compound 2, [L-Hiv^2]-CbA] (NMe2Val-[Hiv][NMeS](Me)[NMeL][NMeT][NMeS](Me)[NMeI]A[NMeL]Y(Me)[dNMeA]; ester 4-C)","Fold less potent than 1, U87-MG cells",[2],approximately 13 fold
same,"Fold less sensitive than 1, SF-295 cells",[3],5 fold
same,Effect of Sec61α R66I mutation on cytotoxic response relative to WT HCT116 cells,[4],decrease in cytotoxic efficacy
same,Response of mutant Sec61(R66I) HEK293 cells relative to WT,[5],patterns of resistance
same,Fold greater sensitivity of VCAM1 to 2 than to 3,[6],approximately 7 fold
same,Efficacy in suppressing TNFα-stimulated VCAM1 expression,[6],fully efficacious
same,IC50,[6],88 nM
same,Level of VCAM1 transiently expressed in HEK293 cells,[7],statistically significant decreases
same,"BiP expression, GSC line 83","[8]; 1 250 nM and 500 nM, 2 3 µM, 72 h",decrease
same,BiP expression,[8],suppressed
same,Hsp70 expression,[9],upregulation
same,Hsp90 expression,[10],upregulation
same,Inhibition of VEGF-A at 24 h,[11],statistically significant inhibition
same,Number of the 43 secreted proteins whose expression was decreased by <50%,[12],24
same,EC50,[13],< 3000 nM
"CC[C@H](C)[C@H]1C(=O)N[C@@H](C)C(=O)N(C)[C@@H](CC(C)C)C(=O)N[C@@H](Cc2ccc(OC)cc2)C(=O)N(C)[C@@H](C)C(=O)O[C@H](C)[C@H](N(C)C(=O)[C@H](CC(C)C)N(C)C(=O)[C@H](COC)N(C)C(=O)[C@@H](OC(=O)[C@H](C(C)C)N(C)C)C(C)C)C(=O)N(C)[C@@H](COC)C(=O)N1C [compound 3, [L-Hiv^2, L-MeAla^11]-CbA] (NMe2Val-[Hiv][NMeS](Me)[NMeL][NMeT][NMeS](Me)[NMeI]A[NMeL]Y(Me)[NMeA]; ester 4-C)",IC50,"[14]; read-out: IC50, inhibition of GLuc secretion, U87-MG cells expressing GLuc, conditioned medium",< 20 nM
same,Cell viability of HCT116 cells at 72 h,"[4]; 72 h, 0.3 nM–3 μM",no change in the cell viability
same,Response of R66I mutant HCT116 cells at the extended end point,[4]; 6 days (3 + 3 day exposure),pattern of resistance
same,Response of mutant Sec61(R66I) HEK293 cells relative to WT,[5],patterns of resistance
same,Efficacy in suppressing TNFα-stimulated VCAM1 expression,[6],partially effective
same,IC50,[6],620 nM
same,Level of VCAM1 transiently expressed in HEK293 cells,[7],statistically significant decreases
same,BiP expression,[8],no statistically significant change
same,CALR expression,[15],less sensitive
same,Inhibition of VEGF-A at 24 h,[11],statistically significant inhibition
same,Number of the 43 secreted proteins whose expression was decreased by <50%,[12],18
same,EC50,[13],< 6000 nM
same,Cytotoxic efficacy range,[16],micromolar range
"CC[C@H](C)[C@@H]1C(=O)N[C@@H](C)C(=O)N(C)[C@@H](CC(C)C)C(=O)N[C@@H](Cc2ccc(OC)cc2)C(=O)N(C)[C@H](C)C(=O)O[C@H](C)[C@H](N(C)C(=O)[C@H](CC(C)C)N(C)C(=O)[C@H](COC)N(C)C(=O)[C@@H](OC(=O)[C@H](C(C)C)N(C)C)C(C)C)C(=O)N(C)[C@@H](COC)C(=O)N1C [compound 4, [L-Hiv^2, D-allo-Ile^7]-CbA] (NMe2Val-[Hiv][NMeS](Me)[NMeL][NMeT][NMeS](Me)[dNMeaIle]A[NMeL]Y(Me)[dNMeA]; ester 4-C)",Functional inhibition of GLuc secretion,[14],loss of functional efficacy
"CC[C@H](C)[C@@H]1C(=O)N[C@@H](C)C(=O)N(C)[C@@H](CC(C)C)C(=O)N[C@@H](Cc2ccc(OC)cc2)C(=O)N(C)[C@@H](C)C(=O)O[C@H](C)[C@H](N(C)C(=O)[C@H](CC(C)C)N(C)C(=O)[C@H](COC)N(C)C(=O)[C@@H](OC(=O)[C@H](C(C)C)N(C)C)C(C)C)C(=O)N(C)[C@@H](COC)C(=O)N1C [compound 5, [L-Hiv^2, D-allo-Ile^7, L-MeAla^11]-CbA] (NMe2Val-[Hiv][NMeS](Me)[NMeL][NMeT][NMeS](Me)[dNMeaIle]A[NMeL]Y(Me)[NMeA]; ester 4-C)",Functional inhibition of GLuc secretion,[14],loss of functional efficacy
"C[C@@]12OC(=O)[C@]1([C@@H](O)[C@@H]1C=CCCC1)NC(=O)[C@@H]2CCCl [marizomib, reference compound]",Effect of Sec61α R66I mutation on cytotoxic response relative to WT HCT116 cells,[4],did not change the cytotoxic efficacy
same,Response of mutant Sec61(R66I) HEK293 cells relative to WT,[5],highly sensitive
"C/C=C(/C)C(=O)O[C@H]1C(C)=C2[C@H]([C@@H]1OC(=O)CCCCCCC)[C@@](C)(OC(C)=O)C[C@H](OC(=O)CCC)[C@@]1(O)[C@H]2OC(=O)[C@@]1(C)O [thapsigargin, reference compound]","BiP, CHOP, sXBP1, GADD34 and IRE1 mRNA expression in GSCs",[17],marked upregulation
